According to ChEMBL document CHEMBL2390844, “Evaluation of bioactivities of chlorokojic acid derivatives against dermatophytes couplet with cytotoxicity” (Bioorg Med Chem Lett, 2013):
Values after ≈ are worked out from the molar mass of the structure shown.

Key:
[1] = tested on: Nannizzia gypsea; assay: Antidermatophytic activity against Microsporum gypseum NCPF 580 after 7 days by broth microdilution method; type: functional; conditions: NCPF 580, 168 h
Outline: (§1)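 Broth microdilution per CLSI in RPMI 1640 with L-glutamine, no bicarbonate, buffered to pH 7.0 with 0.165 M MOPS, filter-sterilized. Test dilution series 128-0.0625 μg mL⁻¹; sterility and growth (inoculum) controls on each plate. Wells inoculated, incubated 28°C for 7 days, read visually with an inverted mirror; MIC recorded. Triplicate.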

[2] = Cytotoxicity against human HeLa cells; type: cell-based; conditions: read-out: MNCC
Outline: (§2)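 Maximum non-toxic concentration (MNTC) determined in HeLa and MRC-5 cells by a previously described method, based on cellular morphological alteration.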

[3] = Antidermatophytic activity against Trichophyton mentagrophytes var. erinacei isolate after 7 days by broth microdilution method; type: functional; conditions: Arthroderma benhamiae; outline: as §1
[4] = tested on: Nannizzia gypsea; assay: Antidermatophytic activity against Microsporum gypseum isolate after 7 days by broth microdilution method; type: functional; conditions: 168 h; outline: as §1
[5] = Cytotoxicity against human MRC5 cells; type: cell-based; conditions: read-out: MNCC; outline: as §2
[6] = tested on: Epidermophyton floccosum; assay: Antidermatophytic activity against Epidermophyton floccosum RSKK 3027 after 7 days by broth microdilution method; type: functional; conditions: RSKK 3027, 168 h; outline: as §1
[7] = tested on: Epidermophyton floccosum; assay: Antidermatophytic activity against Epidermophyton floccosum isolate after 7 days by broth microdilution method; type: functional; conditions: 168 h; outline: as §1
[8] = Antidermatophytic activity against Trichophyton mentagrophytes var. erinacei NCPF 375 after 7 days by broth microdilution method; type: functional; conditions: Arthroderma benhamiae; outline: as §1

SMILES	MIC [1]	MNTC [2]	MIC [3]	MIC [4]	MNTC [5]	MIC [6]	MIC [7]	MIC [8]
CC(=O)c1ccc(N2CCN(Cc3oc(CCl)cc(=O)c3O)CC2)cc1	16 µg/mL (≈ 42.5 µM)	≥ 512 µg/mL	16 µg/mL (≈ 42.5 µM)	16 µg/mL (≈ 42.5 µM)	≥ 512 µg/mL	16 µg/mL (≈ 42.5 µM)	16 µg/mL (≈ 42.5 µM)	16 µg/mL (≈ 42.5 µM)
O=c1cc(CCl)oc(CN2CCN(c3ccc([N+](=O)[O-])cc3)CC2)c1O	16 µg/mL (≈ 42.1 µM)	≥ 512 µg/mL	32 µg/mL (≈ 84.3 µM)	32 µg/mL (≈ 84.3 µM)	≥ 512 µg/mL	16 µg/mL (≈ 42.1 µM)	32 µg/mL (≈ 84.3 µM)	16 µg/mL (≈ 42.1 µM)
O=c1cc(CCl)oc(CN2CCN(Cc3ccc(C(F)(F)F)cc3)CC2)c1O	4 µg/mL (≈ 9.6 µM)	≥ 512 µg/mL	8 µg/mL (≈ 19.2 µM)	8 µg/mL (≈ 19.2 µM)	≥ 512 µg/mL	4 µg/mL (≈ 9.6 µM)	8 µg/mL (≈ 19.2 µM)	4 µg/mL (≈ 9.6 µM)
O=c1cc(CCl)oc(CN2CCN(c3ccc(F)cc3)CC2)c1O	8 µg/mL (≈ 22.7 µM)		8 µg/mL (≈ 22.7 µM)	16 µg/mL (≈ 45.4 µM)	≥ 128 µg/mL	8 µg/mL (≈ 22.7 µM)	16 µg/mL (≈ 45.4 µM)	8 µg/mL (≈ 22.7 µM)
O=c1cc(CCl)oc(CN2CCN(Cc3cc(F)ccc3F)CC2)c1O	4 µg/mL (≈ 10.4 µM)	≥ 256 µg/mL	8 µg/mL (≈ 20.8 µM)	8 µg/mL (≈ 20.8 µM)	≥ 256 µg/mL	4 µg/mL (≈ 10.4 µM)	8 µg/mL (≈ 20.8 µM)	4 µg/mL (≈ 10.4 µM)
O=c1cc(CCl)oc(CN2CCN(Cc3c(Cl)cccc3Cl)CC2)c1O	4 µg/mL (≈ 9.58 µM)	≥ 256 µg/mL	8 µg/mL (≈ 19.2 µM)	8 µg/mL (≈ 19.2 µM)	≥ 512 µg/mL	4 µg/mL (≈ 9.58 µM)	8 µg/mL (≈ 19.2 µM)	4 µg/mL (≈ 9.58 µM)
N#CC1(c2ccccc2)CCN(Cc2oc(CCl)cc(=O)c2O)CC1	16 µg/mL (≈ 44.6 µM)	≥ 256 µg/mL	32 µg/mL (≈ 89.2 µM)	32 µg/mL (≈ 89.2 µM)	≥ 256 µg/mL	16 µg/mL (≈ 44.6 µM)	32 µg/mL (≈ 89.2 µM)	16 µg/mL (≈ 44.6 µM)
O=c1cc(CCl)oc(CN2CCN(c3ccc(C(F)(F)F)cc3)CC2)c1O	32 µg/mL (≈ 79.4 µM)		64 µg/mL (≈ 159 µM)	64 µg/mL (≈ 159 µM)	≥ 128 µg/mL	32 µg/mL (≈ 79.4 µM)	64 µg/mL (≈ 159 µM)	32 µg/mL (≈ 79.4 µM)
Cc1ccc(N2CCN(Cc3oc(CCl)cc(=O)c3O)CC2)cc1	4 µg/mL (≈ 11.5 µM)	≥ 64 µg/mL	8 µg/mL (≈ 22.9 µM)	8 µg/mL (≈ 22.9 µM)	≥ 64 µg/mL	4 µg/mL (≈ 11.5 µM)	8 µg/mL (≈ 22.9 µM)	4 µg/mL (≈ 11.5 µM)
O=c1cc(CCl)oc(CN2CCN(Cc3cccc(C(F)(F)F)c3)CC2)c1O	4 µg/mL (≈ 9.6 µM)	≥ 512 µg/mL	8 µg/mL (≈ 19.2 µM)	8 µg/mL (≈ 19.2 µM)	≥ 512 µg/mL	4 µg/mL (≈ 9.6 µM)	8 µg/mL (≈ 19.2 µM)	4 µg/mL (≈ 9.6 µM)
O=c1cc(CCl)oc(CN2CC=C(c3ccc(Cl)cc3)CC2)c1O	8 µg/mL (≈ 21.8 µM)	≥ 256 µg/mL	8 µg/mL (≈ 21.8 µM)	8 µg/mL (≈ 21.8 µM)	≥ 256 µg/mL	8 µg/mL (≈ 21.8 µM)	8 µg/mL (≈ 21.8 µM)	8 µg/mL (≈ 21.8 µM)
Cc1cccc(N2CCN(Cc3oc(CCl)cc(=O)c3O)CC2)c1C	8 µg/mL (≈ 22 µM)	≥ 256 µg/mL	8 µg/mL (≈ 22 µM)	16 µg/mL (≈ 44.1 µM)	≥ 256 µg/mL	8 µg/mL (≈ 22 µM)	16 µg/mL (≈ 44.1 µM)	4 µg/mL (≈ 11 µM)
Cc1cccc(CN2CCN(Cc3oc(CCl)cc(=O)c3O)CC2)c1	16 µg/mL (≈ 44.1 µM)	≥ 512 µg/mL	16 µg/mL (≈ 44.1 µM)	32 µg/mL (≈ 88.2 µM)	≥ 512 µg/mL	16 µg/mL (≈ 44.1 µM)	32 µg/mL (≈ 88.2 µM)	16 µg/mL (≈ 44.1 µM)
Cc1ccccc1N1CCN(Cc2oc(CCl)cc(=O)c2O)CC1	16 µg/mL (≈ 45.9 µM)	≥ 128 µg/mL	16 µg/mL (≈ 45.9 µM)	32 µg/mL (≈ 91.7 µM)	≥ 128 µg/mL	16 µg/mL (≈ 45.9 µM)	32 µg/mL (≈ 91.7 µM)	8 µg/mL (≈ 22.9 µM)
COC1=CC(=O)C[C@@H](C)[C@]12Oc1c(Cl)c(OC)cc(OC)c1C2=O [GRISEOFULVIN]	0.5 µg/mL (≈ 1.42 µM)		1 µg/mL (≈ 2.83 µM)	1 µg/mL (≈ 2.83 µM)		0.5 µg/mL (≈ 1.42 µM)	1 µg/mL (≈ 2.83 µM)	0.5 µg/mL (≈ 1.42 µM)
O=c1cc(CCl)oc(CN2CC=C(c3ccccc3)CC2)c1O	8 µg/mL (≈ 24.1 µM)	≥ 256 µg/mL	16 µg/mL (≈ 48.2 µM)	16 µg/mL (≈ 48.2 µM)	≥ 256 µg/mL	8 µg/mL (≈ 24.1 µM)	16 µg/mL (≈ 48.2 µM)	8 µg/mL (≈ 24.1 µM)
O=c1cc(CCl)oc(CN2CCN(c3ccccc3F)CC2)c1O	8 µg/mL (≈ 22.7 µM)		16 µg/mL (≈ 45.4 µM)	16 µg/mL (≈ 45.4 µM)	≥ 128 µg/mL	16 µg/mL (≈ 45.4 µM)	32 µg/mL (≈ 90.7 µM)	8 µg/mL (≈ 22.7 µM)
O=c1cc(CCl)occ1O	2 µg/mL (≈ 12.5 µM)	≥ 256 µg/mL	8 µg/mL (≈ 49.8 µM)	4 µg/mL (≈ 24.9 µM)	≥ 256 µg/mL	8 µg/mL (≈ 49.8 µM)	16 µg/mL (≈ 99.7 µM)	4 µg/mL (≈ 24.9 µM)
O=c1cc(CCl)oc(CN2CCN(Cc3ccccc3)CC2)c1O	16 µg/mL (≈ 45.9 µM)	≥ 512 µg/mL	32 µg/mL (≈ 91.7 µM)	32 µg/mL (≈ 91.7 µM)	≥ 512 µg/mL	16 µg/mL (≈ 45.9 µM)	32 µg/mL (≈ 91.7 µM)	16 µg/mL (≈ 45.9 µM)
O=C(C1CCCCC1)N1CCN(Cc2oc(CCl)cc(=O)c2O)CC1	16 µg/mL (≈ 43.4 µM)	≥ 128 µg/mL	16 µg/mL (≈ 43.4 µM)	32 µg/mL (≈ 86.8 µM)	≥ 128 µg/mL	16 µg/mL (≈ 43.4 µM)	32 µg/mL (≈ 86.8 µM)	8 µg/mL (≈ 21.7 µM)
Cc1ccccc1CN1CCN(Cc2oc(CCl)cc(=O)c2O)CC1	16 µg/mL (≈ 44.1 µM)	≥ 512 µg/mL	32 µg/mL (≈ 88.2 µM)	32 µg/mL (≈ 88.2 µM)	≥ 512 µg/mL	16 µg/mL (≈ 44.1 µM)	32 µg/mL (≈ 88.2 µM)	16 µg/mL (≈ 44.1 µM)
O=C(OCc1ccccc1)N1CCN(Cc2oc(CCl)cc(=O)c2O)CC1	4 µg/mL (≈ 10.2 µM)	≥ 256 µg/mL	8 µg/mL (≈ 20.4 µM)	8 µg/mL (≈ 20.4 µM)	≥ 128 µg/mL	4 µg/mL (≈ 10.2 µM)	8 µg/mL (≈ 20.4 µM)	4 µg/mL (≈ 10.2 µM)
O=c1cc(CCl)oc(CN2CCN(Cc3ccc(Cl)cc3)CC2)c1O	4 µg/mL (≈ 10.4 µM)	≥ 128 µg/mL	8 µg/mL (≈ 20.9 µM)	8 µg/mL (≈ 20.9 µM)	≥ 128 µg/mL	4 µg/mL (≈ 10.4 µM)	8 µg/mL (≈ 20.9 µM)	4 µg/mL (≈ 10.4 µM)
O=c1cc(CCl)oc(CN2CCN(c3ccccc3)CC2)c1O	8 µg/mL (≈ 23.9 µM)	≥ 256 µg/mL	16 µg/mL (≈ 47.8 µM)	8 µg/mL (≈ 23.9 µM)	≥ 256 µg/mL	4 µg/mL (≈ 11.9 µM)	8 µg/mL (≈ 23.9 µM)	8 µg/mL (≈ 23.9 µM)
O=c1cc(CCl)oc(CN2CCN(C3CCCCC3)CC2)c1O	16 µg/mL (≈ 46.9 µM)	≥ 512 µg/mL	16 µg/mL (≈ 46.9 µM)	32 µg/mL (≈ 93.9 µM)	≥ 512 µg/mL	16 µg/mL (≈ 46.9 µM)	32 µg/mL (≈ 93.9 µM)	16 µg/mL (≈ 46.9 µM)
O=c1cc(CCl)oc(CN2CCN(CC3CCCCC3)CC2)c1O	4 µg/mL (≈ 11.3 µM)	≥ 256 µg/mL	8 µg/mL (≈ 22.5 µM)	8 µg/mL (≈ 22.5 µM)	≥ 512 µg/mL	4 µg/mL (≈ 11.3 µM)	8 µg/mL (≈ 22.5 µM)	4 µg/mL (≈ 11.3 µM)
CCC(C)n1ncn(-c2ccc(N3CCN(c4ccc(OCC5COC(Cn6cncn6)(c6ccc(Cl)cc6Cl)O5)cc4)CC3)cc2)c1=O (stereo not drawn) [ITRACONAZOLE]	0.125 µg/mL (≈ 0.177 µM)		0.5 µg/mL (≈ 0.709 µM)	0.25 µg/mL (≈ 0.354 µM)		0.125 µg/mL (≈ 0.177 µM)	0.25 µg/mL (≈ 0.354 µM)	0.25 µg/mL (≈ 0.354 µM)
CN(C/C=C/C#CC(C)(C)C)Cc1cccc2ccccc12 [TERBINAFINE]	0.25 µg/mL (≈ 0.858 µM)		0.25 µg/mL (≈ 0.858 µM)	0.5 µg/mL (≈ 1.72 µM)		0.25 µg/mL (≈ 0.858 µM)	0.5 µg/mL (≈ 1.72 µM)	0.125 µg/mL (≈ 0.429 µM)
O=c1cc(CCl)oc(CN2CC=C(c3ccc(F)cc3)CC2)c1O	16 µg/mL (≈ 45.7 µM)	≥ 256 µg/mL	16 µg/mL (≈ 45.7 µM)	16 µg/mL (≈ 45.7 µM)	≥ 256 µg/mL	16 µg/mL (≈ 45.7 µM)	16 µg/mL (≈ 45.7 µM)	16 µg/mL (≈ 45.7 µM)
